Assay results: ChEMBL document CHEMBL5058577, “EUbOPEN Chemogenomics Library 2 (Multiplex)” (2022)

System: HEK-293T
Assay: Multiplex assay against HEK293T
Format: toxicity, cell-based
Conditions: human
In short: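 Hoechst33342, BioTracker Green Microtubule Cytoskeleton Dye, MitoTracker Red and Annexin V Alexa Fluor 680 were added to live cells at seeding, and imaging on a CQ1 microscope at 37°C and 5% CO2 followed compound addition. Gating by CellPathfinder machine learning separated cells into Hoechst high-intensity objects or normal cells, then normal cells into healthy, pyknosed or fragmented nuclei, then pyknosed cells into mitotic or apoptotic. Per cents of healthy-nucleus cells are reported for the tubulin, mitochondrial-mass and membrane-permeability phenotypes.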

[1] = 12 h, 1 µM, compound concentration 1 uM, replicate 1
[2] = 12 h, 1 µM, compound concentration 1 uM, replicate 2
[3] = 12 h, 10 µM, compound concentration 10 uM, replicate 1
[4] = 12 h, 10 µM, compound concentration 10 uM, replicate 2
[5] = 24 h, 1 µM, compound concentration 1 uM, replicate 1
[6] = 24 h, 1 µM, compound concentration 1 uM, replicate 2
[7] = 24 h, 10 µM, compound concentration 10 uM, replicate 1
[8] = 24 h, 10 µM, compound concentration 10 uM, replicate 2
[9] = 48 h, 1 µM, compound concentration 1 uM, replicate 1
[10] = 48 h, 1 µM, compound concentration 1 uM, replicate 2
[11] = 48 h, 10 µM, compound concentration 10 uM, replicate 1
[12] = 48 h, 10 µM, compound concentration 10 uM, replicate 2

Compound: Cc1nn(C)c2nc(NNC(=O)Nc3cc(Cl)nc(Cl)c3)cc(C(C)C)c12
- Population Apoptotic (%) [1]: 27%
- Population Fragmented Nuclei (%) [1]: 5%
- Population Healthy Nuclei (%) [1]: 77%
- Population Hoechst High Intensity Objects (%) [1]: 5%
- Population Membrane Permeable-Phenotype (%) [1]: 0%
- Population Mitochondria Different-Phenotype (%) [1]: 37%
- Population Mitotic Cells (%) [1]: 72%
- Population Normal (%) [1]: 94%
- Population Pyknosed Nuclei (%) [1]: 16%
- Population Tubulin-Different-Phenotype (%) [1]: 26%
- Total Cell Count [1]: 467
- Population Apoptotic (%) [2]: 40%
- Population Healthy Nuclei (%) [2]: 81%
- Population Hoechst High Intensity Objects (%) [2]: 2%
- Population Mitochondria Different-Phenotype (%) [2]: 59%
- Population Mitotic Cells (%) [2]: 60%
- Population Normal (%) [2]: 97%
- Population Pyknosed Nuclei (%) [2]: 13%
- Population Tubulin-Different-Phenotype (%) [2]: 25%
- Total Cell Count [2]: 383
- Population Apoptotic (%) [3]: 55%
- Population Fragmented Nuclei (%) [3]: 5%
- Population Healthy Nuclei (%) [3]: 61%
- Population Hoechst High Intensity Objects (%) [3]: 12%
- Population Membrane Permeable-Phenotype (%) [3]: 1%
- Population Mitochondria Different-Phenotype (%) [3]: 79%
- Population Mitotic Cells (%) [3]: 44%
- Population Normal (%) [3]: 88%
- Population Pyknosed Nuclei (%) [3]: 32%
- Population Tubulin-Different-Phenotype (%) [3]: 80%
- Total Cell Count [3]: 300
- Population Apoptotic (%) [4]: 46%
- Population Fragmented Nuclei (%) [4]: 4%
- Population Healthy Nuclei (%) [4]: 74%
- Population Hoechst High Intensity Objects (%) [4]: 3%
- Population Mitochondria Different-Phenotype (%) [4]: 84%
- Population Mitotic Cells (%) [4]: 53%
- Population Normal (%) [4]: 96%
- Population Pyknosed Nuclei (%) [4]: 21%
- Population Tubulin-Different-Phenotype (%) [4]: 75%
- Total Cell Count [4]: 396
- Population Apoptotic (%) [5]: 31%
- Population Fragmented Nuclei (%) [5]: 9%
- Population Healthy Nuclei (%) [5]: 78%
- Population Hoechst High Intensity Objects (%) [5]: 3%
- Population Membrane Permeable-Phenotype (%) [5]: 0%
- Population Mitochondria Different-Phenotype (%) [5]: 27%
- Population Mitotic Cells (%) [5]: 68%
- Population Normal (%) [5]: 96%
- Population Pyknosed Nuclei (%) [5]: 11%
- Population Tubulin-Different-Phenotype (%) [5]: 20%
- Total Cell Count [5]: 608
- Population Fragmented Nuclei (%) [6]: 6%
- Population Healthy Nuclei (%) [6]: 82%
- Population Hoechst High Intensity Objects (%) [6]: 1%
- Population Mitochondria Different-Phenotype (%) [6]: 37%
- Population Normal (%) [6]: 98%
- Population Tubulin-Different-Phenotype (%) [6]: 19%
- Total Cell Count [6]: 512
- Population Apoptotic (%) [7]: 59%
- Population Fragmented Nuclei (%) [7]: 10%
- Population Healthy Nuclei (%) [7]: 66%
- Population Hoechst High Intensity Objects (%) [7]: 5%
- Population Membrane Permeable-Phenotype (%) [7]: 0%
- Population Mitochondria Different-Phenotype (%) [7]: 78%
- Population Mitotic Cells (%) [7]: 40%
- Population Normal (%) [7]: 94%
- Population Pyknosed Nuclei (%) [7]: 22%
- Population Tubulin-Different-Phenotype (%) [7]: 74%
- Total Cell Count [7]: 321
- Population Apoptotic (%) [8]: 55%
- Population Fragmented Nuclei (%) [8]: 5%
- Population Healthy Nuclei (%) [8]: 78%
- Population Mitochondria Different-Phenotype (%) [8]: 80%
- Population Mitotic Cells (%) [8]: 44%
- Population Normal (%) [8]: 95%
- Population Pyknosed Nuclei (%) [8]: 16%
- Population Tubulin-Different-Phenotype (%) [8]: 69%
- Total Cell Count [8]: 440
- Population Apoptotic (%) [9]: 27%
- Population Fragmented Nuclei (%) [9]: 12%
- Population Healthy Nuclei (%) [9]: 78%
- Population Hoechst High Intensity Objects (%) [9]: 3%
- Population Membrane Permeable-Phenotype (%) [9]: 1%
- Population Mitochondria Different-Phenotype (%) [9]: 17%
- Population Mitotic Cells (%) [9]: 72%
- Population Normal (%) [9]: 96%
- Population Pyknosed Nuclei (%) [9]: 9%
- Population Tubulin-Different-Phenotype (%) [9]: 16%
- Total Cell Count [9]: 912
- Population Apoptotic (%) [10]: 18%
- Population Fragmented Nuclei (%) [10]: 13%
- Population Healthy Nuclei (%) [10]: 81%
- Population Hoechst High Intensity Objects (%) [10]: 2%
- Population Mitochondria Different-Phenotype (%) [10]: 25%
- Population Mitotic Cells (%) [10]: 81%
- Population Normal (%) [10]: 97%
- Population Pyknosed Nuclei (%) [10]: 5%
- Population Tubulin-Different-Phenotype (%) [10]: 19%
- Total Cell Count [10]: 748
- Population Apoptotic (%) [11]: 62%
- Population Fragmented Nuclei (%) [11]: 9%
- Population Healthy Nuclei (%) [11]: 72%
- Population Hoechst High Intensity Objects (%) [11]: 3%
- Population Membrane Permeable-Phenotype (%) [11]: 0%
- Population Mitochondria Different-Phenotype (%) [11]: 82%
- Population Mitotic Cells (%) [11]: 37%
- Population Normal (%) [11]: 96%
- Population Pyknosed Nuclei (%) [11]: 18%
- Population Tubulin-Different-Phenotype (%) [11]: 78%
- Total Cell Count [11]: 387
- Population Apoptotic (%) [12]: 45%
- Population Healthy Nuclei (%) [12]: 79%
- Population Hoechst High Intensity Objects (%) [12]: 4%
- Population Mitochondria Different-Phenotype (%) [12]: 71%
- Population Mitotic Cells (%) [12]: 55%
- Population Normal (%) [12]: 95%
- Population Pyknosed Nuclei (%) [12]: 10%
- Population Tubulin-Different-Phenotype (%) [12]: 63%
- Total Cell Count [12]: 593
